Results reported in ChEMBL document CHEMBL5058577, “EUbOPEN Chemogenomics Library 2 (Multiplex)” (2022).

System: Fibroblast
Assay: Multiplex assay against human fibroblast
Assay type: toxicity, cell-based
Method in brief: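 Values for tubulin, mitochondrial-mass and membrane-permeability phenotypes are per cents of cells with healthy nuclei. These cells were identified by CellPathfinder machine-learning gating of live cells that had been stained at seeding with Hoechst33342, BioTracker Green Microtubule Cytoskeleton Dye, MitoTracker Red and Annexin V Alexa Fluor 680 and imaged on a CQ1 microscope at 37°C and 5% CO2 after compound addition. The gating first set Hoechst high-intensity objects apart from normal cells, then split normal cells into healthy, pyknosed or fragmented nuclei, and pyknosed cells into mitotic or apoptotic.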

[1] = 12 h, 1 µM, compound concentration 1 uM, replicate 1
[2] = 12 h, 1 µM, compound concentration 1 uM, replicate 2
[3] = 12 h, 10 µM, compound concentration 10 uM, replicate 1
[4] = 12 h, 10 µM, compound concentration 10 uM, replicate 2
[5] = 24 h, 1 µM, compound concentration 1 uM, replicate 1
[6] = 24 h, 1 µM, compound concentration 1 uM, replicate 2
[7] = 24 h, 10 µM, compound concentration 10 uM, replicate 1
[8] = 24 h, 10 µM, compound concentration 10 uM, replicate 2
[9] = 48 h, 1 µM, compound concentration 1 uM, replicate 1
[10] = 48 h, 1 µM, compound concentration 1 uM, replicate 2
[11] = 48 h, 10 µM, compound concentration 10 uM, replicate 1
[12] = 48 h, 10 µM, compound concentration 10 uM, replicate 2

CN1C[C@H](C(=O)N[C@]2(C)O[C@@]3(O)[C@@H]4CCCN4C(=O)[C@H](Cc4ccccc4)N3C2=O)C[C@@H]2c3cccc4[nH]cc(c34)C[C@H]21.CS(=O)(=O)O [DIHYDROERGOTAMINE MESYLATE]
Population Apoptotic (%) [1]: 25%
Population Fragmented Nuclei (%) [1]: 13%
Population Healthy Nuclei (%) [1]: 70%
Population Hoechst High Intensity Objects (%) [1]: 1%
Population Membrane Permeable-Phenotype (%) [1]: 1%
Population Mitochondria Different-Phenotype (%) [1]: 1%
Population Mitotic Cells (%) [1]: 75%
Population Normal (%) [1]: 98%
Population Pyknosed Nuclei (%) [1]: 16%
Population Tubulin-Different-Phenotype (%) [1]: 23%
Total Cell Count [1]: 127
Population Apoptotic (%) [2]: 47%
Population Fragmented Nuclei (%) [2]: 32%
Population Healthy Nuclei (%) [2]: 51%
Population Hoechst High Intensity Objects (%) [2]: 7%
Population Membrane Permeable-Phenotype (%) [2]: 6%
Population Mitochondria Different-Phenotype (%) [2]: 5%
Population Mitotic Cells (%) [2]: 52%
Population Normal (%) [2]: 92%
Population Tubulin-Different-Phenotype (%) [2]: 31%
Total Cell Count [2]: 155
Population Apoptotic (%) [3]: 57%
Population Fragmented Nuclei (%) [3]: 27%
Population Healthy Nuclei (%) [3]: 65%
Population Hoechst High Intensity Objects (%) [3]: 0%
Population Membrane Permeable-Phenotype (%) [3]: 0%
Population Mitochondria Different-Phenotype (%) [3]: 5%
Population Mitotic Cells (%) [3]: 42%
Population Normal (%) [3]: 100%
Population Pyknosed Nuclei (%) [3]: 7%
Population Tubulin-Different-Phenotype (%) [3]: 8%
Total Cell Count [3]: 92
Population Apoptotic (%) [4]: 31%
Population Fragmented Nuclei (%) [4]: 33%
Population Healthy Nuclei (%) [4]: 45%
Population Hoechst High Intensity Objects (%) [4]: 8%
Population Membrane Permeable-Phenotype (%) [4]: 2%
Population Mitochondria Different-Phenotype (%) [4]: 0%
Population Mitotic Cells (%) [4]: 68%
Population Normal (%) [4]: 91%
Population Pyknosed Nuclei (%) [4]: 21%
Population Tubulin-Different-Phenotype (%) [4]: 42%
Total Cell Count [4]: 114
Population Apoptotic (%) [5]: 38%
Population Fragmented Nuclei (%) [5]: 14%
Population Healthy Nuclei (%) [5]: 75%
Population Hoechst High Intensity Objects (%) [5]: 1%
Population Membrane Permeable-Phenotype (%) [5]: 0%
Population Mitochondria Different-Phenotype (%) [5]: 0%
Population Mitotic Cells (%) [5]: 61%
Population Normal (%) [5]: 98%
Population Pyknosed Nuclei (%) [5]: 10%
Population Tubulin-Different-Phenotype (%) [5]: 18%
Total Cell Count [5]: 130
Population Apoptotic (%) [6]: 47%
Population Fragmented Nuclei (%) [6]: 30%
Population Healthy Nuclei (%) [6]: 56%
Population Hoechst High Intensity Objects (%) [6]: 4%
Population Membrane Permeable-Phenotype (%) [6]: 7%
Population Mitochondria Different-Phenotype (%) [6]: 3%
Population Mitotic Cells (%) [6]: 52%
Population Normal (%) [6]: 95%
Population Pyknosed Nuclei (%) [6]: 13%
Population Tubulin-Different-Phenotype (%) [6]: 50%
Total Cell Count [6]: 149
Population Apoptotic (%) [7]: 55%
Population Fragmented Nuclei (%) [7]: 17%
Population Healthy Nuclei (%) [7]: 72%
Population Hoechst High Intensity Objects (%) [7]: 1%
Population Membrane Permeable-Phenotype (%) [7]: 0%
Population Mitochondria Different-Phenotype (%) [7]: 1%
Population Mitotic Cells (%) [7]: 44%
Population Normal (%) [7]: 98%
Population Pyknosed Nuclei (%) [7]: 10%
Population Tubulin-Different-Phenotype (%) [7]: 15%
Total Cell Count [7]: 89
Population Apoptotic (%) [8]: 31%
Population Fragmented Nuclei (%) [8]: 35%
Population Healthy Nuclei (%) [8]: 43%
Population Hoechst High Intensity Objects (%) [8]: 5%
Population Membrane Permeable-Phenotype (%) [8]: 6%
Population Mitochondria Different-Phenotype (%) [8]: 0%
Population Mitotic Cells (%) [8]: 68%
Population Normal (%) [8]: 94%
Population Pyknosed Nuclei (%) [8]: 20%
Population Tubulin-Different-Phenotype (%) [8]: 46%
Total Cell Count [8]: 113
Population Apoptotic (%) [9]: 57%
Population Fragmented Nuclei (%) [9]: 20%
Population Healthy Nuclei (%) [9]: 68%
Population Hoechst High Intensity Objects (%) [9]: 1%
Population Membrane Permeable-Phenotype (%) [9]: 0%
Population Mitochondria Different-Phenotype (%) [9]: 2%
Population Mitotic Cells (%) [9]: 42%
Population Normal (%) [9]: 98%
Population Pyknosed Nuclei (%) [9]: 10%
Population Tubulin-Different-Phenotype (%) [9]: 30%
Total Cell Count [9]: 134
Population Apoptotic (%) [10]: 53%
Population Fragmented Nuclei (%) [10]: 38%
Population Healthy Nuclei (%) [10]: 50%
Population Hoechst High Intensity Objects (%) [10]: 5%
Population Membrane Permeable-Phenotype (%) [10]: 6%
Population Mitochondria Different-Phenotype (%) [10]: 6%
Population Mitotic Cells (%) [10]: 46%
Population Normal (%) [10]: 94%
Population Pyknosed Nuclei (%) [10]: 11%
Population Tubulin-Different-Phenotype (%) [10]: 48%
Total Cell Count [10]: 139
Population Apoptotic (%) [11]: 63%
Population Fragmented Nuclei (%) [11]: 21%
Population Healthy Nuclei (%) [11]: 65%
Population Hoechst High Intensity Objects (%) [11]: 3%
Population Membrane Permeable-Phenotype (%) [11]: 1%
Population Mitochondria Different-Phenotype (%) [11]: 3%
Population Mitotic Cells (%) [11]: 36%
Population Normal (%) [11]: 96%
Population Pyknosed Nuclei (%) [11]: 12%
Population Tubulin-Different-Phenotype (%) [11]: 20%
Total Cell Count [11]: 91
Population Apoptotic (%) [12]: 76%
Population Fragmented Nuclei (%) [12]: 44%
Population Healthy Nuclei (%) [12]: 44%
Population Membrane Permeable-Phenotype (%) [12]: 11%
Population Mitochondria Different-Phenotype (%) [12]: 5%
Population Mitotic Cells (%) [12]: 23%
Population Pyknosed Nuclei (%) [12]: 10%
Population Tubulin-Different-Phenotype (%) [12]: 55%
Total Cell Count [12]: 126
